Runt-SMMHC FRET = inhibitors of RUNX1 Runt–CBFb-SMMHC binding, primary screen, biochemical, FRET, Cerulean-Runt, Venus-CBFb-SMMHC, uHTS; Runt-related transcription factor 1 (Homo sapiens) + Core-binding factor subunit beta …; Cerulean-Runt/Venus-CBFb-SMMHC FRET ratio 530/480, 1 h; inhibition, % at 20 µM; hit rate 0.74% among 220,000;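 active = mean inhibition across duplicate retests at 20 µM reaching about 50%, limit read from the data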;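 also: 0% = DMSO wells and 100% = wells with excess untagged CBFb-SMMHC; inhibitors lower the FRET ratio by blocking Runt binding to CBFb-SMMHC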
M18AAP inhibitor = PfM18AAP inhibitors, malaria aminopeptidase, primary screen, biochemical, QFRET, recombinant enzyme | H-Glu-NHMec fluorogenic cleavage | inhibition, % at 7.35 µM | hit rate 1.2% among 290,000 | AID 1822, 2009;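 active = inhibition above the campaign mean inhibition over all tested compounds plus 3 SD, cut at about 28% in these data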;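 also: 0% = plate median of test compound wells and 100% = 2 mM ZnCl2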
RBBP9 inh = human RBBP9 inhibitors, primary screen, biochemical, fluorescence polarization, FP-Rh probe, HTS. Serine hydrolase RBBP9 (Homo sapiens), O75884. recombinant RBBP9. inhibition, % at 7.94 µM. hit rate 0.2% among 220,000;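 active = inhibition above the campaign mean of all tested compounds plus 3 SD, cut at about 14% in these data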;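 also: plate controls were DMSO wells with RBBP9 for no effect and wells lacking RBBP9 protein for full effect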
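Material: RBBP9 protein. Amount: RBBP9 at 2.5 µM in dispensed solution, before mixing. Schedule: 30 min then 45 min, 25 °C. Medium: Tris buffer pH 8.0, NaCl, Pluronic. Measured by: fluorescence polarization. Measure: percent inhibition from mP, scaled between DMSO and no-protein wells. Replication: one well per compound.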
Hck Nef HTS = inhibitors of Nef-activated human Hck kinase, primary screen, biochemical, Z-Lyte FRET, 384-well, Hck-YEEI; Recombinant Hck-YEEI plus Nef, Z-Lyte FRET kinase assay; hit rate 0.68% among 220,000; AID 463187, 2010; inhibition, % at 20 µM;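 active = Hck-Nef kinase inhibition above about 50%, limit read from the data; inactive = inhibition below that limit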;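 also: 0% = DMSO with Hck plus Nef and 100% = Hck alone without Nef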
RanGTP-Impb inh = inhibitors of RanGTP-importin-beta interaction, primary screen, biochemical, FRET, CFP-Ran, YFP-importin-beta, homogeneous | Ran GTPase (GTP-bound) - importin-beta complex | cell-free CFP-Ran/YFP-importin-beta FRET ratio | hit rate 1.1% among 300,000 | inhibition, % (test concentration not listed);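 active = more than half of the replicate wells show a fall in the fluorescence ratio signal beyond about 16%, limit read from the data, passing the limit was not always enough; inconclusive = exactly half of the replicate wells pass the set limit; inactive = fewer than half of replicates pass the limit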;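 also: 0% = DMSO wells and 100% = Ran loaded with GDP instead of GTP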
Runt-CBFb FRET = inhibitors of RUNX1 Runt–CBFb binding, primary screen, biochemical, FRET, Cerulean-Runt, Venus-CBFb, uHTS. Runt-related transcription factor 1 (Homo sapiens) + Core-binding factor subunit beta …. inhibition, % at 20 µM. Cerulean-Runt/Venus-CBFb FRET ratio 530/480, 1 h. hit rate 0.46% among 220,000;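 active = inhibition over about 50% at 20 µM in the single-dose screen, limit read from the data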;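 also: 0% = DMSO wells and 100% = excess unlabeled CBFb competitor control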
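Assay system: Cerulean-Runt domain fusion protein, energy donor; Signal: fluorescence energy transfer, 422 nm excitation, 530/480 nm emission; Timing: 1 h compound exposure, room temperature; Control set: unlabeled CBFb; Medium: Tris buffer pH 7.5 with salts and BSA; Compound: single test concentration of 20 µM, 1% DMSO final; Probe or stimulus: Venus-CBFb 100 nM.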
An asterisk follows results filed as active; u = inconclusive; x = not tested or not shown; + = active, no number. Rows were chosen to be rich in hits. Some 2.9% of all compounds tested hit in one or more screens of this group.

SMILES	Runt-SMMHC FRET	M18AAP inhibitor	RBBP9 inh	Hck Nef HTS	RanGTP-Impb inh	Runt-CBFb FRET
CC(C)OC(=O)CC(=O)CSc1nc2c(cc1C#N)CCCCCC2	78.5*	7.7	-5.3	2.5	-2.1	49.5
CCc1cc2c(=O)nc3n(c2s1)Cc1ccccc1/C3=C(/O)c1ccc(F)cc1	57.8	11.8	10.1	0.8	-109.9	-74.3
O=C(O)c1cccc(N/N=C/c2cccnc2)c1	2.1	-0.2	-4.6	19.2	34.3*	-1.7
COCCNC(=O)/C(C#N)=C/c1ccc(N2CCOCC2)o1	14.1	16.2	-0.9	-0.5	50.5*	4.6
COCCNc1oc(/C=C/c2ccccc2)nc1C#N	32.8	-0.2	-4.1	67.0*	1.5	9.5
Cc1ccc(Nc2nc(CSc3n[nH]c(N)n3)cs2)cc1	-0.5	28.9*	-2.2	-11.9	2.4	9.2
COc1ccc(C)cc1NC(=O)Nc1ccccc1	-2.8	5.6	-4.6	2.1	24.3	-0.4
CCCc1cc(=O)oc2cc(C)c(CN3CCCC3)c(O)c12	-18.8	2.1	-5.7	2.0	2.9	-4.5
N#C/C(=C\c1ccc(N2CCOCC2)o1)C(=O)NCCc1ccccc1	93.7*	7.2	-4.7	10.5	53.4*	14.3
Cc1cc2c(cc1S(=O)(=O)N(C)Cc1ccccc1)OCC(=O)N2	x	2.4	x	x	u	x
Nc1c(Cl)ncnc1N/N=C/c1ccccn1	78.2*	19.8	-6.3	1.8	x	35.7
Cc1ccc(S(=O)(=O)N2CCN(CC(=O)N/N=C/c3ccc(C)o3)CC2)cc1	-2.1	0.5	2.0	0.6	4.7	0.4
CCOc1cc(CNc2ccc(CNc3ncn[nH]3)cc2)ccc1OCc1ccccc1	1.4	39.6*	-3.4	0.9	1.5	0.1
CSCCC(NC(C)=O)C(=O)Oc1ccc2c3c(c(=O)oc2c1)CCCC3 (stereo unspecified)	82.4*	5.6	-5.4	30.7	x	37.9
COc1ccc(CC(=O)N(C)Cc2cccc(OC)c2OC)cc1S(=O)(=O)N1CCOCC1	x	x	x	x	0.4	x
COc1ccc([N+](=O)[O-])cc1C(=O)NCCOc1ccc(Cl)cc1	x	-13.6	x	x	0.6	x
O=C(NC1CCCCC1)Oc1cc2oc(=O)sc2cc1Br	7.5	31.5*	-1.1	-7.1	2.7	37.8
Cc1cc(NCCCO)n2nc(-c3cccs3)cc2n1	-5.8	-12.0	-3.5	17.0	-1.9	0.6
COc1ccc(C(C[N+](=O)[O-])c2c(C)[nH]n(-c3ccccc3)c2=O)cc1 (stereo unspecified)	x	45.0*	x	x	-1.4	x
CCS(=O)(=O)c1ccc(N)cc1	0.4	-0.5	-5.1	15.9	-0.3	0.8
N#Cc1c(-c2ccc(F)cc2)c2c([nH]c1=O)-c1ccccc1OC2	80.2*	0.5	-1.8	126.0*	101.1*	59.8*
Cc1ccc(S(=O)(=O)c2cc3c(=O)n4ccccc4nc3n(C3CCCC3)c2=N)cc1	x	-1.0	x	x	122.5*	x
Clc1ccc(-c2cn3nc4c(nc3n2)CCCC4)cc1	57.2	21.1	10.2	0.6	69.9*	12.3
CCOCCCn1c(=N)c(C(=O)NCCN2CCOCC2)cc2c(=O)n3cccc(C)c3nc21	x	-4.8	-11.4	132.9*	x	x
N=c1c(C(=O)NCc2ccccc2)cc2c(=O)n3ccccc3nc2n1CCCN1CCOCC1	40.3	x	x	x	x	57.9*
O=[N+]([O-])c1ccccc1S(=O)(=O)NC1CCCCCCC1	x	-0.5	x	x	8.5	x
CCc1ccc(S(=O)(=O)NCc2csc(C)n2)cc1	x	4.5	x	x	3.8	x

Screening results deposited in PubChem by several laboratories.
